Bioassay records deposited in PubChem BioAssay by several laboratories.
This excerpt belongs to a sample that is enriched for hits.
T cell modulator: T cell immune modulators affecting CD8 T cell-vesicle binding; AID 2052; 2C CD8+ T cell-vesicle binding, flow cytometry; hits give low values; 330,000 tested, 0.068% active; response (vesicle binding), % at 7 µM;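 active = response, share of CD8 T cells binding vesicles, and their 90th percentile fluorescence all below set limits, cut at about 80% in these data, passing the limit was not always enough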;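 also: values below 100% mean blocked vesicle binding to the CD8+ T cells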
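Benchmarks: naked versus QL9-loaded vesicles / Assay system: purified 2C TCR transgenic mouse naive CD8+ T cells / Technique: high-throughput flow cytometry with anti-B7-1 and anti-CD8 staining / Timing: Cell–vesicle co-incubation 1.5 h at 37 °C, staining 20 min on ice / Read-out: percent CD8+ FL2 mean versus row control / Probe or stimulus: QL9-loaded Drosophila micro-vesicles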
ALR inh: blocks human ALR sulfhydryl oxidase activity. 290,000 tested, 3.8% active. P55789. inhibition, % (no concentration beside the values). purified ALR, DTT oxidation, H2O2 HRP-luminol luminescence. AID 485317;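 active = mean replicate inhibition above about 79%, with every replicate also reaching it, limit read from the data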
Target sequence (P55789 whole entry, looked up): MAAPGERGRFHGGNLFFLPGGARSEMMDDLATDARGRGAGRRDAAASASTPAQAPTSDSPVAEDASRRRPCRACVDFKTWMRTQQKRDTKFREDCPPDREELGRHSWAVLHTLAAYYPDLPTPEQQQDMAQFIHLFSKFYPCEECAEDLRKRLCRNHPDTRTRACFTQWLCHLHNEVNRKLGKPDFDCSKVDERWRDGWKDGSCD
Glyco luc inh: N-linked glycosylation inhibition; D54 ERlucT glycosylation luciferase reporter, 24 h; percent of 100 nM tunicamycin response; reporter increase, % at 12.5 µM; 360,000 tested, 0.23% active; AID 588692;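 active = mean luciferase reporter signal, scaled so untreated is 0 and the glycosylation-blocking control 100, at or above a set limit in every replicate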;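 also: luciferase carries N-glycosylation sites so blocking glycosylation raises the light; 0% = median of neutral control wells and 100% = median of 100 nM tunicamycin wells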
* hit, by the source's call; i = inactive; . = no result shown.

SMILES	T cell modulator	ALR inh	Glyco luc inh
O=C(O)C1Cc2ccccc2CN1S(=O)(=O)c1ccc2ccccc2c1 (stereo not drawn)	302	95*	-2
Cc1ccc(Cl)cc1NC(=O)c1cc2ccccc2cc1O	477	.	-9
CCn1c(=O)c(=O)[nH]c2cc(C(=O)NC(C)c3ccc(S(N)(=O)=O)cc3)ccc21 (stereo not drawn)	245	97*	3
COc1cc2nc(C3CCC3)nc(N3CCN(c4ccccc4OC)CC3)c2cc1OC	186	6	-7
CC1(C(=O)NS(C)(=O)=O)CCN1C(=O)Cc1ccc(Cl)cc1Cl (stereo not drawn)	.	.	0
O=C(c1[nH]c(C(F)(F)F)nc1-c1ccccc1)N1CCOCC1	.	.	2
COc1cc(/C=N/NC(=O)C2=NNC(=O)C2C)ccc1O (stereo not drawn)	642	98*	1
COc1cccc(NC(=O)C2CCN(c3cnccn3)CC2)c1	402	-4	0
Cc1ccc(N2CC(O)Cn3c2nc2c3c(=O)n(C)c(=O)n2C)cc1 (stereo not drawn)	i	-1	0
O=C(NC(=S)N1CCCc2ccccc21)c1ccccc1	451	99*	2
C[C@H](CO)N1C[C@H](C)[C@H](CN(C)S(=O)(=O)c2cn(C)cn2)Oc2ccc(NC(=O)Nc3ccc(C(F)(F)F)cc3)cc2CC1=O	165	10	60*
Cc1ccc(Cn2ncn(-c3ccccc3)c2=O)cc1	324	-14	-1
Cc1ccc2nc(N3CCN(C(=O)CCC(=O)O)CC3)nc(-c3ccccc3)c2c1	454	11	2
Cc1cc(N2CCCCC2C)nc(-c2ccccc2O)n1 (stereo not drawn)	66	-1	1
CCOc1ccccc1OCCCC(=O)NNC(=O)c1cc(C)oc1C	341	.	0
COC(=O)N/N=C/c1cc(C)n(-c2ccc(Br)cc2)c1C	306	6	-3
COc1ccc(/C=N/NC(=O)CC(=O)NCCc2ccccc2)cc1OC	701	-2	0
O=C1CCC(C(=O)Nc2ccccc2N2CCCC2)=NN1	860	85*	0
Cc1ccc2nc(SCC(=O)Nc3ccc(F)c([N+](=O)[O-])c3)[nH]c2c1	136	.	2
CCN1CCN(C(=O)c2ccc(Cl)c(S(=O)(=O)N3CCCCC3)c2)CC1	134	-3	-1
C=C(C)CNC(=O)C1CCC(=O)N(CCCc2ccccc2)C1 (stereo not drawn)	186	.	-1
CN(C)c1ccc(C(=O)C=Cc2ccc([N+](=O)[O-])cc2)cc1	.	.	2
COc1cc(/C=N/Nc2ncc(C(F)(F)F)cc2Cl)cc(OC)c1OC	272	-9	8
COc1ccc(C(=O)CC(=O)C(=O)Nc2cccc(F)c2)cc1	162	80*	2
CCn1c(CNC(=O)c2ccc3c(c2)OCO3)nnc1SCC(=O)Nc1ccccc1F	424	16	1
SMILES	T cell modulator	ALR inh	Glyco luc inh
CCOC(=O)N/N=C/c1ccc(N2CCOCC2)s1	200	99*	3
COc1ccccc1N1CCN(C(=O)CCS(=O)(=O)c2ccc3c(c2)oc(=O)n3C)CC1	171	88*	-1
C[C@H](CO)N1C[C@H](C)[C@@H](CN(C)S(=O)(=O)c2ccc(Oc3ccccc3)nc2)OCc2cn(nn2)CCCC1=O	.	.	2
Nc1cccc(S(=O)(=O)Nc2ccccc2)c1	422	-4	-2
O=C(COc1ccccc1)Nc1ccc(-c2ccc(N3CCOCC3)nn2)cc1	274	2	-1
O=C(O)Cc1c[nH]c2ccccc12	155	-9	0
COc1ccc(N2CCC(CNC(=S)Nc3ccc(C)cc3C)C2)cc1 (stereo not drawn)	85	61	-6
COc1ccc(C(=O)CSc2nc(SC)ns2)cc1OC	180	.	-2
CC(=O)Nc1cccc(-c2csc(Nc3ccc(Cl)cn3)n2)c1	259	98*	-4
COc1ccc(-c2cn3c4c(sc3n2)CCCC4)cc1	357	96*	-18
COc1ccc(CNC(=O)C(c2ccc(C)o2)N(C(=O)c2csnn2)c2ccc(C(C)C)cc2)cc1 (stereo not drawn)	720	-4	-3
C[C@@H]1CN([C@@H](C)CO)C(=O)CCCn2nncc2CO[C@H]1CN(C)C(=O)Nc1ccccc1F	.	.	2
O=C(NC1CCCC1)C(c1cccnc1)N(C(=O)c1ccco1)c1cccc(F)c1 (stereo not drawn)	588	.	0
CC(=O)Nc1ccc(OCC(O)Cn2cnc3ccccc32)cc1 (stereo not drawn)	65	-9	0
O=C(N/N=C\c1ccc(O)c([N+](=O)[O-])c1)c1ccccc1-n1cccc1	625	52	5
CC(=O)Nc1ccc(/C(N=Nc2ccccc2)=N/N=C(N)N)cc1	.	.	1
[O-]c1c[n+](-c2ccccc2)no1	224	-5	-1
